Assay: Toxicity liver stage against HepG2, at 10uM
Assay type: cell-based
Parameters: test concentration 10 uM, cell line HepG2-A16-CD81EGFP
Settings: human, HepG2-A16-CD81EGFP cells; read-out: INHIBITION
In short: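 Uninfected HepG2-A16-CD81EGFP cells, 3 × 10^3 per well, 1536-well, plated on prespotted compound at 10 μM final, parasite-free screening media added to match infected plates; puromycin 10 μM positive, DMSO 0.5% negative; run in parallel with 48 h PbLuc assay at 37 °C, 5% CO2; viability by CellTiter-Glo luminescence, normalized to controls.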

SMILES	cytotoxicity at 10 µM [%]
Cc1ccccc1C(N)c1ccncc1 (stereo not given)	-0.871
CC(C)NC(=O)O[C@H]1COCCN(c2nc3ccccc3s2)C1	-1.27
O=C1N[C@@H]2CCN(C(=O)C3CC3)[C@@H]2C(=O)N1c1ccccc1	1.44
CC1=C[C@@H](CN2CCOCC2)[C@H](C(C)C)C[C@H]1Cc1nnc(C)o1	-5.07
COc1cccc(CN2CC(O)CN(C(=O)C3CC3)CC2=O)c1OC (stereo not given)	-11.3
CCN1Cc2ccccc2N(C(=O)C2CCC2)CCC1=O	-3.53
CC(C)(C)n1ncc2c1NC(=O)CC2c1cccs1 (stereo not given)	3.48
CCOC(=O)CNC(=O)c1cc2n(n1)CCCO2	1.43
O=C(c1nnn(-c2ccc(C(F)(F)F)cc2)n1)N1CC(O)C1	-4.63
Cc1cc(C(O)CCNC(=O)c2ccc(Cl)s2)c(C)o1 (stereo not given)	-1.22
CN1C(=O)CCC12CCN(S(=O)(=O)c1ccccc1)CC2	-9.75
NC1CCc2c(ccc(=O)n2CC2CC2)C1 (stereo not given)	-4.37
COc1cc(N2CC[C@@H]3O[C@@H](C(=O)NCCN(C)C)C[C@@H]32)ncn1	0.588
O=C(N1CCCC1)N1CCOCC2(C1)CN(c1ccccc1)C(=O)CO2 (stereo not given)	4.77
O=C(C1=CC2(CCNCC2)c2ccccc21)N1CCCC1	-2.07
CCCN1CCN(C(=O)c2ccc(Cn3cc(Br)cn3)cc2)CC1	-6.11
Cc1nn(Cn2ccc(C(=O)N3CCCC(C)C3)n2)c(C)c1Cl (stereo not given)	2
CCCc1nc(NCCCOCC)c2c(n1)c(C)nn2CC	21.6
CCn1cc(CN2CCN(C(=O)c3cc(C)c(C)s3)CC2)c(C)n1	2.07
Cc1cc(C(F)F)nn1C(C)C(=O)NCc1ncc[nH]1 (stereo not given)	5.46
O=C1NC2(CCc3ccccc31)CCN(C(=O)c1ccncc1)C2 (stereo not given)	0.84
CS(=O)(=O)N1CCC(c2cncc(Cl)n2)CC1	16

SMILES	cytotoxicity at 10 µM [%]
Cn1ccc(C2CCCCCN2C(=O)c2cccnc2)n1 (stereo not given)	6.16
Cc1cnc(Nc2cccc(C3CCCN3C(=O)CO)n2)s1 (stereo not given)	-30.6
CC(=O)N1CCCC1c1ccnc(Nc2cncnc2)n1 (stereo not given)	-25.6
Cc1nc(Nc2ncccn2)cc(C2CCCN2C(C)C)n1 (stereo not given)	-17.3
NC(=O)C1CCN(c2ncc(-c3cnccn3)c([C@H]3CCCO3)n2)CC1	-0.24
COc1cc(CC(=O)Nc2cccc(C(=O)N(C)C)n2)ccc1C	2.25
O=C(CSc1nnc(N2CCOCC2)s1)NC(=O)Nc1ccccc1	4.44
O=C(COC1CCCCC1)Nc1ccn(Cc2ccccn2)n1	0.38
CN(CCOc1ccccc1F)S(=O)(=O)CC1CCOCC1	6.47
COc1ccc(CN2CCC(C(N)=O)C2)c(Br)c1OC (stereo not given)	5.15
Cc1cc(S(C)(=O)=O)c(C)c(S(=O)(=O)NC2CCCC2)c1	12.8
COc1ccc(CCNC(=O)C2CC2)c(Cl)c1	-2.43
NC(=O)C1CCCN1CCCc1ccc(Cl)cc1 (stereo not given)	5.39
CCOCc1ccc(NC(=O)N2CCOC3(CCC3)C2)cc1	4.29
Cc1ccc(OCCn2cnc3oc(C)c(C(=O)O)c3c2=O)cc1	-8.17
CN(Cc1ncnn1C)C(=O)CCCn1ccc2cc(Cl)ccc21	14.7
NC(=O)C1CN(C(=O)C2(c3ccc(F)cc3F)CCCC2)CCO1 (stereo not given)	-5.92
CS(=O)(=O)CCNC(=O)c1cc2ccccc2nc1N1CCCC1	-6.78
Cc1nc(-c2nnc[nH]2)sc1C(=O)N1CCCC1Cn1cccn1 (stereo not given)	11.8
Cc1cc(NC(=O)N2CCOCC2)nn1-c1cccc(Cl)c1	-1.57
COC(=O)c1sc2cccc(F)c2c1CNC(=O)C1CCCO1 (stereo not given)	-13.5
CCC(C)C(=O)NCc1c(C)nn(C)c1N1CCCN(C)CC1 (stereo not given)	4.24

SMILES	cytotoxicity at 10 µM [%]
COc1cc2nc(NCc3cc(C)on3)nc(N)c2cc1OC	-3.34
CN1CCN(c2nc(-c3cnn(C)c3)cs2)CC1	-0.186
O=C(Cn1cc(NC(=O)c2ccc(F)cc2F)cn1)NC1CCCC1	-0.561
CN(Cc1ccsc1)C(=O)CN1CCc2c(ncn2C)C1	2.83
CCN(CC(=O)NCCc1nc(C)no1)Cc1ccc(Cl)cc1	2.27
O=C(Nc1ccccc1Cn1cncn1)C1CCN(C2CCCCC2)C1 (stereo not given)	-5.14
O=C(Nc1cccn(Cc2ccc(F)cc2)c1=O)c1cnc[nH]1	0.0616
CCOc1ccc(NC2CCN(C3CC3)C2=O)cn1 (stereo not given)	-0.387
CCc1sc(-c2nnc(CNC(C)Cn3cccn3)o2)cc1C (stereo not given)	0.749
O=C(c1[nH]nc2c1CCCC2)N1CCC(OCCN2CCCCC2)C1 (stereo not given)	-4.52
O=C1CCC(C(=O)Nc2ccc(=O)n(Cc3ccccc3Cl)c2)N1 (stereo not given)	-1.36
Cc1c(C2NC3(CCCC3)C(=O)N2CC2CC2)cc(C#N)n1C (stereo not given)	-1.99
Cc1ncsc1CN(C)C(=O)CC1CCOc2ccccc21 (stereo not given)	20.2
O=C(CN1CCN(C(=O)c2cccc(-c3ccoc3)c2)CC1)C1CC1	0.504
Cc1cc(NC(=O)CN2CCc3nn(C)c(=O)cc3C2)on1	-1.45
Cc1nc(C2CCCN(C(=O)c3sccc3C3CC3)C2)no1 (stereo not given)	-3.74
O=C1CCCN1Cc1nnc2n1CCCN(C(=O)c1ccco1)C2	8.3
CCS(=O)(=O)N1CCc2c(cnc(-c3cccnc3)c2C(=O)O)C1	2.66
CN(C)CCN1CCC2(CC1)CN(c1cccnc1)C(=O)CO2	1.7
COc1cc(C)ccc1C(=O)N1C[C@@H](CN(C)CCO)[C@@H](CO)C1	1
Cc1cc(N2CCCC(N(C)C)C2)n2nc(C)cc2n1 (stereo not given)	-53.5
COCC1CCN(S(=O)(=O)N2C[C@@H](C)[C@](O)(C3CC3)C2)CC1	0.23

SMILES	cytotoxicity at 10 µM [%]
COC[C@]1(O)CCN(Cc2c[nH]c(CC3CCCC3)n2)CC1(C)C	17.7
COc1ccc2[nH]nc(CN3CCC(C(=O)N4CCCCC4)CC3)c2c1	-2.03
O=C1CCN(C(=O)c2csc(-c3ccc(C(F)(F)F)cc3)n2)CCN1	-12.3
CCC(Nc1nc(CCN)nc2ccccc12)c1cc(C)ccn1 (stereo not given)	-12.9
O=C(O)c1cc(-c2ccncc2F)cc(S(=O)(=O)N2CCCCCC2)c1	-0.2
Cc1nc(CC2CCN(C(=O)C(c3ccccc3C)N(C)C)CC2)no1 (stereo not given)	4.66
OCC1(CC2CC2)CCCN(Cc2cnc(C3CCCCC3)nc2)C1 (stereo not given)	-9.2
O=C(Nc1ccc(-c2cscn2)cc1)C1CCCN(Cc2ccon2)C1 (stereo not given)	0.414
CCC(CO)N(Cc1ccccn1)C(=O)c1ccc(C)c(Cl)c1 (stereo not given)	-0.054
Cc1nn(C)c(C)c1-c1c(-c2ccccc2)ncn1[C@H](CO)C(=O)O	-2.34
CN(CCCc1nccn1C)C(=O)C1CCN(C(=O)C2CCCC2)CC1	-15.3
CC(C)Cc1ncc2c(n1)CN(C(=O)c1ccc(Cn3ccnc3)o1)C2	3.09
CC(c1cccc(-c2ncc(C#N)c(N)n2)c1)N(C)C (stereo not given)	-7.3
CC(C)CCN1CC2(CCCN(C(=O)NCc3cccs3)C2)CCC1=O (stereo not given)	-11.9
CCC(NC(=O)c1cc(CC(C)C)nn1C)c1cc(C)ccn1 (stereo not given)	-138
Cn1ccnc1SCCNc1nccc(C(F)(F)F)n1	-51
Cc1cc(C(=O)N2CCCCC2)ccc1NS(C)(=O)=O	-1.4
CC(C)[C@@H](C)NC(=O)N1CCn2nc(C(=O)NCCN(C)C)cc2C1	2.62
CCn1c(C)cc(C(=O)N2CCCC(C(=O)c3nccn3C)C2)c1C (stereo not given)	6.27
CCN1CCN(C(=O)c2cc(-c3ccc(C)o3)n[nH]2)[C@H]2CS(=O)(=O)C[C@H]21	-4.25
CN(Cc1cn(CC2CCNCC2)nn1)CC1CCCCO1 (stereo not given)	-1.9
CCn1c(C2CCCN(Cc3nccn3CCOC)C2)nn(C)c1=O (stereo not given)	7.3

SMILES	cytotoxicity at 10 µM [%]
Cc1cnn(CC(C)NCC(=O)NCCOc2ccccc2)c1 (stereo not given)	1.36
Cc1nccn1C1CCCN(C(=O)c2ccc3c(c2)CCC3)C1 (stereo not given)	-13.8
CN(C)S(=O)(=O)c1ccc(CN2CCCC2c2ccsc2)o1 (stereo not given)	-8.72
Cc1nn(C)c(C)c1C1CCCN1CC(=O)Nc1cc(C(C)C)no1 (stereo not given)	2.07
CN(C)c1cc(CNc2ccc(S(=O)(=O)C(C)(C)C)nc2)ccn1	-7.33
Cc1ccc(C(=O)N2CCC(Oc3c(C)cccc3C)CC2)c(=O)[nH]1	-2.51
Cc1nn(C)c(Cl)c1C1CCCN1Cc1ccc(C(N)=O)cc1 (stereo not given)	-3.69
CC(C)(O)CN1CCN(C(=O)c2ccc3c(c2)COC3)CC1	-0.644
N#Cc1cccc(OCCN2CCn3c(nnc3C3CC3)C2)c1	-7
CN(C(=O)Cc1ccc(F)cc1)C1CCN(c2ccccn2)CC1	-15.8
CC(NC(=O)N1CCN(c2ccccc2O)CC1)c1nncn1C (stereo not given)	-6.01
Cc1cn2c(n1)CCC(NC(=O)c1cc(C3CC3)[nH]n1)C2 (stereo not given)	-16.9
c1csc(N2CCCN(Cc3nc(C4CC4)no3)CC2)n1	-9.68
CC(C)CCOCCNC(=O)Nc1cc(C(F)(F)F)c[nH]c1=O	-1.72
Cc1cc(NC(=O)NCC(O)c2ccc(Cl)cc2Cl)n(C)n1 (stereo not given)	-5.38
Cc1[nH]nc2ncc(C(=O)N3CCN(CC(C)O)CC3)cc12 (stereo not given)	-1.73
Cn1cc(C2CC(=O)NC23CCN(Cc2cccc(F)c2)CC3)cn1 (stereo not given)	7.13
CC(C)N1CCc2[nH]nc(C(=O)N3CCOCC3)c2C1	-1.6
CC[C@@H]1N(C)CCC[C@]12CCC(=O)N2Cc1ccncc1	3.67
Cc1cccc(N2CCC3(CCCN(C(=O)c4cccnc4)C3)CC2)n1	3.77
N#CC1(C(=O)N2C[C@@H]3CC[C@H]2CN(Cc2cscn2)C3)CCOCC1	2.39
CC(C)CS(=O)(=O)N1C[C@@H]2C[C@H](C(=O)N3CCN(C)CC3)[C@H](C1)O2	0.508
